Calls of active or inactive are those of the source. No cut-off for these calls is given here.
Experiments:
Rattus norvegicus [1] = species on record: Rattus norvegicus; assay: Inhibition of transient voltage-dependent sodium current in Wistar rat brain piriform cortex layer by whole cell patch clamp method; format: functional
Rattus norvegicus [2] = species on record: Rattus norvegicus; assay: Inhibition of persistent voltage-dependent sodium current in Wistar rat brain piriform cortex layer at 50 uM by whole cell patch clamp method; format: functional
SH-SY5Y [3] = assay: Neuroprotective activity against 6-OHDA-induced toxicity in human SH-SY5Y cells assessed as cell viability at 0.1 uM pretreated for 1 hr followed by 6-OHDA challenge measured after 2 hrs by MTT assay; format: functional, cell-based; details: time 3.0 hrs
SH-SY5Y [4] = assay: Neuroprotective activity against glutamate-induced toxicity in human SH-SY5Y cells assessed as cell viability at 10 uM pretreated for 1 hr followed by glutamate challenge measured after 24 hrs by MTT assay; format: functional; details: time 25 hrs, read-out: Activity
How it was run: (§1)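 SH-SY5Y cells attached 24 h, then pretreated 1 h with compound (0.1-10 μM) before glutamate 50 mM for 24 h. Viability by MTT. Morphology under phase-contrast microscope, scored by the USP 28 grade scale (0-4). Mean ± SEM of 4 independent experiments run in triplicate or quadruplicate, ANOVA with Dunnett test.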

Rattus norvegicus [5] = species on record: Rattus norvegicus; assay: Inhibition of transient voltage-dependent sodium current in Wistar rat brain piriform cortex layer assessed as reduction in maximal current amplitude at 5 uM by whole cell patch clamp method; format: functional
SH-SY5Y [6] = assay: Neuroprotective activity against 6-OHDA-induced toxicity in human SH-SY5Y cells assessed as reduction in condensed and fragmented nuclei at 10 uM pretreated for 1 hr followed by 6-OHDA challenge measured after 2 hrs by DAPI staining based assay relative to control; format: functional; parameters: scale not given: the % may be the effect or the level left; details: time 3 hrs
How it was run: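 DAPI staining of SH-SY5Y cells pretreated 1 h with compound at 10 μM, then given 6-OHDA 55 μM for 2 h. Condensed or fragmented nuclei scored as apoptotic. Mean ± SEM of 4 independent experiments.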

Rattus norvegicus [7] = species on record: Rattus norvegicus; assay: Inhibition of persistent voltage-dependent sodium current in Wistar rat brain piriform cortex layer at 5 uM by whole cell patch clamp method; format: functional
Rattus norvegicus [8] = species on record: Rattus norvegicus; assay: Inhibition of transient voltage-dependent sodium current in Wistar rat brain piriform cortex layer assessed as reduction in maximal current amplitude at 15 uM by whole cell patch clamp method; format: functional
Rattus norvegicus [9] = species on record: Rattus norvegicus; assay: Inhibition of transient voltage-dependent sodium current in Wistar rat brain piriform cortex layer assessed as negative shift of inactivation function at 15 uM by whole cell patch clamp method; format: functional
SH-SY5Y [10] = assay: Neuroprotective activity against glutamate-induced toxicity in human SH-SY5Y cells assessed as reduction in ROS production at 0.1 to 10 uM by DCFH-DA staining based assay; format: functional, cell-based; details: dose 0.1-10 µM, time 24.0 hrs, TDE = time-dependent effect
How it was run: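 SH-SY5Y cells loaded with DCFH-DA (5 μM, 30 min) and washed before treatment. Pretreated 1 h with compound (0.1-10 μM), then glutamate 50 mM. Fluorescence (ex 485/em 535 nm) read at 1 h or 24 h and expressed as % inhibition of glutamate-induced ROS. 4 independent experiments.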

SH-SY5Y [11] = assay: Neuroprotective activity against glutamate-induced toxicity in human SH-SY5Y cells assessed as reduction in cell rounding at 10 uM pretreated for 1 hr followed by glutamate challenge measured after 24 hrs by phase-contrast light microscopic analysis; format: functional, cell-based; details: time 25.0 hrs; how it was run: as §1
[12] = Cytotoxicity against human SH-SY5Y cells assessed as cell viability at 10 uM measured after 24 hrs by MTT assay; format: toxicity, cell-based
How it was run: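 SH-SY5Y cells (RPMI 1640, 10% FBS, 37 °C, 5% CO₂, exponential growth) seeded 8 x 10⁴ cells/mL and left to attach 24 h, then exposed to compound alone for 24 h. MTT viability read. Morphology graded 0-4 on the USP 28 scale under phase contrast. Compound diluted from DMSO stock in PBS, final DMSO <0.01%.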

Rattus norvegicus [13] = species on record: Rattus norvegicus; assay: Inhibition of persistent voltage-dependent sodium current in Wistar rat brain piriform cortex layer at 15 uM by whole cell patch clamp method; format: functional
Rattus norvegicus [14] = species on record: Rattus norvegicus; assay: Neuroprotective activity against oxygen glucose deprivation/reperfusion-induced Wistar rat cortical brain assessed as reduction in LDH release by measuring minimal effective concentration; format: functional
How it was run: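 Male Wistar rat cortical slices (400 μm) in oxygenated ACSF, pH 7.4, 1 h at room temperature, then 30 min at 37 °C. OGD for 30 min in glucose-free ACSF with 11 mM sucrose under 95% N₂/5% CO₂. Compound added in the reoxygenation buffer. Glutamate and LDH release measured. Mean ± SEM of at least four experiments, ANOVA with Dunnett test.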

SH-SY5Y [15] = assay: Neuroprotective activity against glutamate-induced toxicity in human SH-SY5Y cells assessed as reduction in cell shrinkage at 10 uM pretreated for 1 hr followed by glutamate challenge measured after 24 hrs by phase-contrast light microscopic analysis; format: functional, cell-based; details: time 25.0 hrs; how it was run: as §1
Rattus norvegicus [16] = species on record: Rattus norvegicus; assay: Inhibition of high voltage-activated calcium current in Wistar rat brain piriform cortex assessed as time required to inhibit barium current by whole cell patch clamp method; format: functional
How it was run: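 Acutely dissociated P15-P22 Wistar rat piriform cortex neurons recorded whole-cell at holding -70 mV. 5 mM Ba²⁺ was the charge carrier, with a Cs methanesulfonate pipette. HVA currents evoked by step or ramp protocols from -60 mV. Compound applied by local perfusion (DMSO 0.02-0.67%). Peak I_Ba amplitude tracked over time, and concentration-response fitted with the sum of two Hill functions.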

SMILES: CCN(CC)/C(C)=N/C1=Nc2ccccc2CS1
- inhibition (Rattus norvegicus [1]): Dose-Dependent Effect
- inhibition in vivo at 50 µM (Rattus norvegicus [2]): 91.8%
- Activity (SH-SY5Y [3]): Active
- viability at 10 µM (SH-SY5Y [4]): 65%
- inhibition in vivo at 5 µM (Rattus norvegicus [5]): 26.4%
- Activity (SH-SY5Y [6]): >20%
- inhibition in vivo at 5 µM (Rattus norvegicus [7]): 70.7%
- inhibition in vivo at 15 µM (Rattus norvegicus [8]): 24.2%
- Activity (Rattus norvegicus [9]): 11.8 mV
- Activity (SH-SY5Y [10]): Tde
- Activity (SH-SY5Y [11]): Active
- viability reduction at 24 h, 10 µM [12]: 10%
- inhibition in vivo at 15 µM (Rattus norvegicus [13]): 77%
- MEC (Rattus norvegicus [14]): 0.1 µM
- Activity (SH-SY5Y [15]): Active

SMILES: CCCN(CCC)/C(C)=N/C1=Nc2ccccc2CS1
- Time (Rattus norvegicus [16]): 128.2 ms
- Activity (SH-SY5Y [3]): Active
- viability at 10 µM (SH-SY5Y [4]): 65%
- Activity (SH-SY5Y [6]): >20%
- Activity (SH-SY5Y [10]): Tde
- Activity (SH-SY5Y [11]): Active
- viability reduction at 24 h, 10 µM [12]: 10%
- MEC (Rattus norvegicus [14]): 0.1 µM
- Activity (SH-SY5Y [15]): Active
